Source: ChEMBL document CHEMBL4376835, “Discovery of Nonpungent Transient Receptor Potential Vanilloid 1 (TRPV1) Agonist as Strong Topical Analgesic” (J Med Chem, 2020)
The source made the active and inactive calls.

Legend:
[1] = Genotoxicity in ip dosed rat by micronucleus assay; assay type: toxicity, organism-based; details: in vivo
[2] = Toxicity in po dosed ICR mouse administered as single dose; assay type: organism-based; details: in vivo
[3] = Genotoxicity in CHO-WBLT cells assessed as chromosomal aberration incubated for 6 hrs in presence of rat S9 by Q-banding technique; assay type: toxicity, subcellular, Cricetulus griseus; details: chinese hamster, s9, 6 h
[4] = test system: Mus musculus; experiment: Analgesic activity against formalin-induced nociception ICR mouse model assessed as reduction in pain behaviour by measuring less licking of formalin injected hind paw at 1 mg/kg, ip pretreated with compound 30 mins prior to formalin induction measured during second phase (20-30 mins after formalin injection) by formalin test; assay type: functional
Procedure, shortened: (§1)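 Mice were dosed i.p. with 0.1–10 mg/kg, with vehicle and gabapentin (50, 100 mg/kg i.p.) arms. 2% formalin was injected into the dorsal hindpaw, and paw-licking time was recorded for the first phase (5 min) and the second phase (20–30 min). ED50 was taken from the dose–response. Mean±SEM, n=8.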

[5] = molecular target: T1, Transient receptor potential cation channel subfamily V member 1 (Homo sapiens, UniProt Q8NER1); experiment: Potency index, ratio of EC50 of zu-capsaicin to EC50 of compound for agonist activity at human TRPV1 expressed in CHO cells assessed as increase in 45Ca2+ uptake incubated for 5 mins by liquid scintillation counting method; assay type: cell-based
[6] = molecular target: Transient receptor potential cation channel subfamily V member 1 (Rattus norvegicus, UniProt O35433); experiment: Displacement of [3H]-RTX from rat TRPV1 expressed in CHO cells incubated for 60 mins by radioligand competition assay based scintillation counting method; assay type: cell-based
[7] = test system: Rattus norvegicus; experiment: Analgesic activity against L5/L6 spinal nerve ligation-induced neuropathic pain Sprague-Dawley rat model assessed as maximal decrease in neuropathic pain by measuring increase in paw withdrawal threshold in response to von frey filament at 1 to 4 mg/kg, sc compound administered at day 14 after ligation and measured at 30 mins after drug dosing by up and down method; assay type: functional, organism-based
Procedure, shortened: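 Rats with spinal nerve ligation were dosed s.c. Paw withdrawal threshold measured with von Frey filaments up to 1.5 h after dosing. Mean±SEM, n=7-8, compared with vehicle.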

[8] = Genotoxicity in Salmonella typhimurium TA97 incubated for 48 hrs by Ames test; assay type: toxicity; details: salmonella enterica subsp. enterica serovar typhimurium
[9] = test system: Mus musculus; experiment: Induction of hypothermia in ip dosed ICR mouse assessed as decrease in body temperature measured for 7 hrs; assay type: functional, organism-based
[10] = molecular target: T1, Transient receptor potential cation channel subfamily V member 1; experiment: Potency index, ratio of Ki of capsaicin to Ki for displacement of [3H]RTX from human TRPV1 expressed in CHO cells incubated for 60 mins by scintillation counting method; assay type: cell-based
[11] = Genotoxicity in Salmonella typhimurium TA98 incubated for 48 hrs in presence of rat S9 by Ames test; assay type: toxicity, subcellular; details: salmonella enterica subsp. enterica serovar typhimurium, s9, 48 h
[12] = molecular target: Transient receptor potential cation channel subfamily V member 1 (Rattus norvegicus) (UniProt O35433); experiment: Agonist activity at rat TRPV1 expressed in HEK293 cells assessed as increase in calcium influx at 0.3 to 30 uM incubated for 1 min by Fluo-4-AM dye based FLIPR assay; assay type: cell-based
Procedure, shortened: (§2)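 Cells individually transfected with a single TRP channel (TRPV1, hTRPA1, mTRPA1, mTRPV3 or mTRPM8). Intracellular calcium influx recorded by FLIPR after the test compound was applied. Each cell type was also challenged with an agonist suited to its own TRP channel.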

[13] = molecular target: Transient receptor potential cation channel subfamily A member 1 (Homo sapiens) (UniProt O75762); experiment: Agonist activity at human TRPA1 expressed in HEK293 cells assessed as increase in calcium influx at 0.3 to 30 uM incubated for 1 min by Fluo-4-AM dye based FLIPR assay; assay type: cell-based; procedure, shortened: as §2
[14] = Genotoxicity in Salmonella typhimurium TA1538 incubated for 48 hrs by Ames test; assay type: toxicity; details: salmonella enterica subsp. enterica serovar typhimurium
[15] = Toxicity in ICR mouse assessed as ear edema administered topically and measured after 30 mins; details: in vivo, topical_or_ocular, 0.5 h
Procedure, shortened: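 Ear swelling test: a solution of the agent was applied to mouse ears, and ear punch biopsies were collected 30 min later and weighed.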

[16] = Toxicity in Sprague-Dawley rat assessed as pathological problems administered topically daily for 4 weeks; details: in vivo, topical_or_ocular, 672 h
Procedure, shortened: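 Rats given daily topical application for 4 weeks, then examined for pathological findings.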

[17] = molecular target: T1, Transient receptor potential cation channel subfamily V member 1; experiment: Partial agonist activity at human TRPV1 expressed in CHO cells assessed as maximal increase in 45Ca2+ uptake incubated for 5 mins by liquid scintillation counting method relative to capsaicin; assay type: cell-based
Procedure, shortened: (§3)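 Human or rat TRPV1 heterologously expressed in CHO cells; functional agonism read as 45Ca2+ uptake. Values are means of at least three experiments.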

[18] = test system: Rattus norvegicus; experiment: Analgesic activity against L5/L6 spinal nerve ligation-induced neuropathic pain Sprague-Dawley rat model assessed as decrease in neuropathic pain by measuring increase in paw withdrawal threshold in response to von frey filament at 5 to 10 mg/kg, ip compound administered at day 14 after ligation and measured up to 1.5 hrs after drug dosing by up and down method relative to control; assay type: functional
Procedure, shortened: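 Rat spinal nerve ligation model of neuropathic pain. Compound was given i.p. at 1, 2, 5 or 10 mg/kg; a gabapentin 65 mg/kg i.p. arm and a saline i.p. arm were run alongside. Von Frey withdrawal thresholds were taken pre-surgery and on days 1, 7 and 14, then at 0.5, 1 and 1.5 h post-dose. Mean±SEM, n=7-8.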

[19] = Genotoxicity in CHL/IU cells by chromosomal aberration assay; assay type: toxicity, cell-based, Cricetulus griseus; details: chinese hamster
[20] = Toxicity in ICR mouse assessed as skin irritation by measuring ear scratching administered topically and measured for 30 mins; details: in vivo, topical_or_ocular, 0.5 h
Procedure, shortened: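 Ear scratching test: a solution of the agent was applied to mouse ears, and scratching movements were counted over the following 30 min.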

[21] = Toxicity in ip dosed ICR mouse administered as single dose; assay type: organism-based; details: in vivo
[22] = molecular target: Transient receptor potential cation channel subfamily V member 1 (Rattus norvegicus) (UniProt O35433); experiment: Partial agonist activity at rat TRPV1 expressed in CHO cells assessed as maximal increase in 45Ca2+ uptake incubated for 5 mins by liquid scintillation counting method relative to capsaicin; assay type: cell-based; procedure, shortened: as §3
[23] = molecular target: T1, Transient receptor potential cation channel subfamily V member 1; experiment: Agonist activity at human TRPV1 expressed in HEK293 cells assessed as increase in calcium influx at 0.3 to 30 uM incubated for 1 min by Fluo-4-AM dye based FLIPR assay; assay type: cell-based; procedure, shortened: as §2
[24] = Genotoxicity in CHO-WBLT cells assessed as chromosomal aberration incubated for 6 hrs in presence of rat S9 by FISH painting analysis; assay type: toxicity, subcellular, Cricetulus griseus; details: chinese hamster, s9, 6 h
[25] = test system: Mus musculus; experiment: Analgesic activity in ip dosed formalin-induced nociception ICR mouse model assessed as reduction in pain behaviour by measuring less licking of formalin injected hind paw pretreated with compound 30 mins prior to formalin induction measured during second phase (20-30 mins after formalin injection) by formalin test; assay type: functional; procedure, shortened: as §1
[26] = Genotoxicity in CHO-WBLT cells assessed as chromosomal aberration incubated for 6 hrs in presence of rat S9 by laser scan cytometry; assay type: toxicity, subcellular, Cricetulus griseus; details: chinese hamster, s9, 6 h
[27] = test system: Mus musculus; experiment: Induction of hypothermia in ICR mouse assessed as decrease in body temperature at 0.5 mg/kg, ip coadministered with capsaicin and measured for 7 hrs; assay type: functional, organism-based
[28] = Genotoxicity in Salmonella typhimurium TA102 incubated for 48 hrs by Ames test; assay type: toxicity; details: salmonella enterica subsp. enterica serovar typhimurium
[29] = Genotoxicity in Salmonella typhimurium TA98 incubated for 48 hrs by Ames test; assay type: toxicity; details: salmonella enterica subsp. enterica serovar typhimurium
[30] = Genotoxicity in Salmonella typhimurium TA102 incubated for 48 hrs in presence of rat S9 by Ames test; assay type: toxicity, subcellular; details: salmonella enterica subsp. enterica serovar typhimurium, s9, 48 h

T1 sequence (Q8NER1 whole entry): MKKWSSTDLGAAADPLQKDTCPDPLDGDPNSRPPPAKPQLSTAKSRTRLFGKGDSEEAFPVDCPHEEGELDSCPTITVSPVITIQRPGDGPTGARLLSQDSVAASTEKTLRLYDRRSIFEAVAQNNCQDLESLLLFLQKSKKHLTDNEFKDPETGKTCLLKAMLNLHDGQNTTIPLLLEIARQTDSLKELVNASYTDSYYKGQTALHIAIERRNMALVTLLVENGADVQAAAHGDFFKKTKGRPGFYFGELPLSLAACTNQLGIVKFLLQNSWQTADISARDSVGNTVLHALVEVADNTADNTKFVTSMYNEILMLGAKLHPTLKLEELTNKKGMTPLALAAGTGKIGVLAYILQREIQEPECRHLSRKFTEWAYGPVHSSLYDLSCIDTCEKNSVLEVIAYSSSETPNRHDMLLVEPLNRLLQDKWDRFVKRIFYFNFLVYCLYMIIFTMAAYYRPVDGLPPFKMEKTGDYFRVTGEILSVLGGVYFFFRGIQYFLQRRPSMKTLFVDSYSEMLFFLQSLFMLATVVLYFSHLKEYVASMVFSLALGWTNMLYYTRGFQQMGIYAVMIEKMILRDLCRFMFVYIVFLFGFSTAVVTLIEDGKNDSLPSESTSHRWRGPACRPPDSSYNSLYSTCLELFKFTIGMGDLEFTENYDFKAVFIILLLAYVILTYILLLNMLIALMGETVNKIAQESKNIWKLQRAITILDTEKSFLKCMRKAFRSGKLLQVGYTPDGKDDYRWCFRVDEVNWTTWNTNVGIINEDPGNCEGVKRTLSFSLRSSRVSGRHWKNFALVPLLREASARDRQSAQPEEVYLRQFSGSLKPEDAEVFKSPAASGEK
Sequence of Transient receptor potential cation channel subfamily V member 1 (Rattus norvegicus) (O35433 whole entry): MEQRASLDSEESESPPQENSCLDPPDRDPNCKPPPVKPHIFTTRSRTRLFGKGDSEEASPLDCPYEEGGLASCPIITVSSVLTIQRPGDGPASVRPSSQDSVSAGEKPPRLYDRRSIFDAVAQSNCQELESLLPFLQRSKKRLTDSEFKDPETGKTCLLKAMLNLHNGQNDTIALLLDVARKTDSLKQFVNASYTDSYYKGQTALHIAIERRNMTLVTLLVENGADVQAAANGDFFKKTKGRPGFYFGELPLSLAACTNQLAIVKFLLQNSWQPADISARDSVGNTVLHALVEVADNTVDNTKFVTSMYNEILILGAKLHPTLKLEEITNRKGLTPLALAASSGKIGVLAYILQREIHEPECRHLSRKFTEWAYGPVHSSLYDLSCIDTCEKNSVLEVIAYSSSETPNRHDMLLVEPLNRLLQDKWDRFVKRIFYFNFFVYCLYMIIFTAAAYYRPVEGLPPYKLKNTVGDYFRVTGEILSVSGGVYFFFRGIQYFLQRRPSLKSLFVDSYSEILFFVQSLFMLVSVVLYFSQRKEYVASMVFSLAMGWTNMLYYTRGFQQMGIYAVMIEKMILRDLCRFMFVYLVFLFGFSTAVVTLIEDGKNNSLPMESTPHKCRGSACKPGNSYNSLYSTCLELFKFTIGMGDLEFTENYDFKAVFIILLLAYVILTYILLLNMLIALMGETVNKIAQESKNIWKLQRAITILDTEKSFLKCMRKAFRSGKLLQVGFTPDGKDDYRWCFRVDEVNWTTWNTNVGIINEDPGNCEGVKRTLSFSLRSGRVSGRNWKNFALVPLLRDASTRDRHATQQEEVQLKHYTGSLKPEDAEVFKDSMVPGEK
Sequence of Transient receptor potential cation channel subfamily A member 1 (Homo sapiens) (O75762 whole entry): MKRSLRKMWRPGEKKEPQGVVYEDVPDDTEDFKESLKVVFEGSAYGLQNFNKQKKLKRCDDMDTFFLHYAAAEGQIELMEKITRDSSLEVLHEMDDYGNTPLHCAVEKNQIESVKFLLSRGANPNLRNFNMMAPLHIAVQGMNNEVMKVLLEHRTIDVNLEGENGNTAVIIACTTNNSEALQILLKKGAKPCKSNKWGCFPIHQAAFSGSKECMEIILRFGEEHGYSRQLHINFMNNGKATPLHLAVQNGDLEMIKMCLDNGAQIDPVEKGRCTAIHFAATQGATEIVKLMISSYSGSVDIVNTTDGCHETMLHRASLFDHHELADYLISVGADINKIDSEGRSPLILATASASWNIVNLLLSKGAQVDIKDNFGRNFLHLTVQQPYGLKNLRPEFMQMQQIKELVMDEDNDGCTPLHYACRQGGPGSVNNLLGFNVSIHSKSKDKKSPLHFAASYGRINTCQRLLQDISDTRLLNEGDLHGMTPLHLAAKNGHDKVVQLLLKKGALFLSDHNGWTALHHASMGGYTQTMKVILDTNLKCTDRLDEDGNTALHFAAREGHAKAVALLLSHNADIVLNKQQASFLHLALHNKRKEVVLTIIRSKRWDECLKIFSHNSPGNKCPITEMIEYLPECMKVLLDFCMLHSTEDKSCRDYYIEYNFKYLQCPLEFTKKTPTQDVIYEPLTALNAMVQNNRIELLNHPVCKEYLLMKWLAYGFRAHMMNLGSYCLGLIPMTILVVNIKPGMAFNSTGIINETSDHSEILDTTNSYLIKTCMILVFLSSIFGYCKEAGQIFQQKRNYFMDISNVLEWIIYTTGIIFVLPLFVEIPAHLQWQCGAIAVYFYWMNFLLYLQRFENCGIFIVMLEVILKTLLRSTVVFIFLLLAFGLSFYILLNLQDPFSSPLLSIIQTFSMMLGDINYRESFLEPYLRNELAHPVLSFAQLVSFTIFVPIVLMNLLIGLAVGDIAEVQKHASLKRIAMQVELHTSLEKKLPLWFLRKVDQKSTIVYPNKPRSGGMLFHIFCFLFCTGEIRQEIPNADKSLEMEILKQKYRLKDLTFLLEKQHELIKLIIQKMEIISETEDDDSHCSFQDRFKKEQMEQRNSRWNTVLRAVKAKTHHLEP
Sequence of Transient receptor potential cation channel subfamily V member 1 (Rattus norvegicus, UniProt O35433) (O35433 whole entry): as the sequence (O35433 whole entry) above

CC(C)(C)c1nc(-c2cccc(Cl)c2)c(CNC(=O)Nc2ccc(CO)c(F)c2)s1
Activity [1]: Non-Toxic | LD50 [2]: > 2000 mg/kg | Activity [3]: Non-Toxic | MPE [4]: 100% | Ratio EC50 [5]: 5 | Ki [6]: 23.8 nM | Activity [7]: Active | Activity [8]: Non-Toxic | Activity [9]: Dose-dependent effect | Ratio Ki [10]: 80 | Activity [11]: Non-Toxic | Activity [12]: Active | Activity [13]: inactive | Activity [14]: Non-Toxic | Activity [15]: Non-Toxic | Activity [16]: Non-Toxic | Activity [17]: 50 to 60% | MPE [18]: 100% | Activity [19]: Non-Toxic | Activity [20]: Non-Toxic | LD50 [21]: > 200 mg/kg | Activity [22]: 50 to 60% | Activity [23]: Active | Activity [24]: Non-Toxic | Activity [25]: Dose-dependent effect | ED50 [25]: 0.16 mg/kg | Activity [26]: Non-Toxic | Activity [27]: Active | Activity [28]: Non-Toxic | Activity [29]: Non-Toxic | Activity [30]: Non-Toxic
